Data reported in ChEMBL document CHEMBL1759839, “Synthesis, biopharmaceutical characterization, antimicrobial and antioxidant activities of 1-(4'-O-β-D-glucopyranosyloxy-2'-hydroxyphenyl)-3-aryl-propane-1,3-diones” (2011).
Converted amounts (≈) assume the structure as drawn.

Legend:
Assay type in all cases: functional
[1] = tested on: Escherichia coli; experiment: Antibacterial activity against Escherichia coli ATCC […] after 24 hrs
Summary of the method: (§1)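 Twofold broth dilution MIC in Mueller-Hinton broth, pH 6.9, inoculum (1-2) × 10³ cells/mL. Compounds and ampicillin trihydrate were dissolved in DMSO at 20 mg/mL stock and serially diluted from 20 down to 0.005. […] Plates incubated at 36 °C with a humid chamber and read visually after 24 h. MIC was the lowest concentration with no visible turbidity.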

[2] = tested on: Nakaseomyces glabratus; experiment: Antifungal activity against Candida glabrata ATCC 36583 after 48 hrs; conditions: ATCC 36583, 48 h
Summary of the method: (§2)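 Yeasts grown on Sabouraud dextrose agar, then in Sabouraud liquid medium at 36 °C overnight. Inoculum diluted in MOPS-buffered RPMI-1640 with L-glutamine, pH 7, to 2.5 × 10³ cfu/mL final. Twofold dilutions were made from a 20 mg/mL DMSO stock, with fluconazole as reference and DMSO at most 12.5% final. Incubated at 36 °C, humid, and read visually at 48 h. MIC was the lowest concentration giving no visible turbidity.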

[3] = tested on: Candida albicans; experiment: Antifungal activity against Candida albicans ATCC 10231 after 48 hrs; conditions: ATCC 10231, 48 h; summary of the method: as §2
[4] = tested on: Bacillus subtilis; experiment: Antibacterial activity against Bacillus subtilis ATCC 6633 after 24 hrs; conditions: ATCC 6633, 24 h; summary of the method: as §1
[5] = tested on: Radical scavenging activity; experiment: Antioxidant activity assessed as DPPH free radical scavenging activity after 20 mins by spectrophotometric analysis; design: concentration or dose not given beside the values
Summary of the method: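 Reduction of methanolic DPPH radical, with absorbance recorded at 516 nm and run in triplicate. Percent scavenging was calculated from the initial and final absorbance of each solution.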

[6] = tested on: Pseudomonas aeruginosa; experiment: Antibacterial activity against Pseudomonas aeruginosa ATCC 27853 after 24 hrs; conditions: ATCC 27853, 24 h; summary of the method: as §1
[7] = tested on: Staphylococcus aureus; experiment: Antibacterial activity against Staphylococcus aureus ATCC 25923 after 24 hrs; conditions: ATCC 25923, 24 h; summary of the method: as §1
[8] = tested on: Escherichia coli; experiment: Antibacterial activity against Escherichia coli ATCC […]; summary of the method: as §1

Row | Compound | MIC [1] [µg/mL] | MIC [2] [µg/mL] | MIC [3] [µg/mL] | MIC [4] [µg/mL] | Activity [5] [%] | MIC [6] [µg/mL] | MIC [7] [µg/mL] | MIC [8] [µg/mL]
1 | O=C(CC(=O)c1ccc(O[C@@H]2O[C@H](CO)[C@@H](O)[C@H](O)[C@H]2O)cc1O)c1ccccc1 | 1250 (≈ 2990 µM) | 2500 (≈ 5980 µM) | 2500 (≈ 5980 µM) | 150 (≈ 359 µM) | 81.2 | 150 (≈ 359 µM) | 300 (≈ 717 µM) | 
2 | COc1cccc(C(=O)CC(=O)c2ccc(O[C@@H]3O[C@H](CO)[C@@H](O)[C@H](O)[C@H]3O)cc2O)c1 | 2500 (≈ 5580 µM) | 5000 (≈ 11200 µM) | 10000 (≈ 22300 µM) | 150 (≈ 335 µM) | 77.3 | 5000 (≈ 11200 µM) | 625 (≈ 1390 µM) | 
3 | Cc1cccc(C(=O)CC(=O)c2ccc(O[C@@H]3O[C@H](CO)[C@@H](O)[C@H](O)[C@H]3O)cc2O)c1 | 5000 (≈ 11600 µM) | 10000 (≈ 23100 µM) | 2500 (≈ 5780 µM) | 2500 (≈ 5780 µM) | 79.5 | 10000 (≈ 23100 µM) | 20 (≈ 46.3 µM) | 
4 | CC1(C)S[C@@H]2[C@H](NC(=O)[C@H](N)c3ccccc3)C(=O)N2[C@H]1C(=O)O [AMPICILLIN] | 10 (≈ 28.6 µM) |  |  | 5 (≈ 14.3 µM) |  | 5 (≈ 14.3 µM) | 19 (≈ 54.4 µM) | 
5 | O=C(CC(=O)c1ccc(O[C@@H]2O[C@H](CO)[C@@H](O)[C@H](O)[C@H]2O)cc1O)c1ccc(Cl)cc1 | 70 (≈ 155 µM) | 5000 (≈ 11000 µM) | 150 (≈ 331 µM) | 300 (≈ 662 µM) | 84.3 | 20 (≈ 44.2 µM) | 150 (≈ 331 µM) | 
6 | O=C1O[C@H]([C@@H](O)CO)C(O)=C1O |  |  |  |  | 98 |  |  | 
7 | OC(Cn1cncn1)(Cn1cncn1)c1ccc(F)cc1F [FLUCONAZOLE] |  | 10 (≈ 32.7 µM) | 10 (≈ 32.7 µM) |  |  |  |  | 
8 | Cc1ccc(C(=O)CC(=O)c2ccc(O[C@@H]3O[C@H](CO)[C@@H](O)[C@H](O)[C@H]3O)cc2O)cc1 | 5000 (≈ 11600 µM) | 5000 (≈ 11600 µM) | 5000 (≈ 11600 µM) | 2500 (≈ 5780 µM) | 82 | 5000 (≈ 11600 µM) | 625 (≈ 1450 µM) | 
9 | O=C(CC(=O)c1ccccc1Cl)c1ccc(O[C@@H]2O[C@H](CO)[C@@H](O)[C@H](O)[C@H]2O)cc1O | 20 (≈ 44.2 µM) | 5000 (≈ 11000 µM) | 5000 (≈ 11000 µM) | 1250 (≈ 2760 µM) | 89.1 | 20 (≈ 44.2 µM) | 150 (≈ 331 µM) | 
10 | O=C(CC(=O)c1ccc(O[C@@H]2O[C@H](CO)[C@@H](O)[C@H](O)[C@H]2O)cc1O)c1cccc(Cl)c1 | 20 (≈ 44.2 µM) | 10000 (≈ 22100 µM) | 10000 (≈ 22100 µM) | 625 (≈ 1380 µM) | 83.5 | 1250 (≈ 2760 µM) | 150 (≈ 331 µM) | 
11 | COc1ccc(C(=O)CC(=O)c2ccc(O[C@@H]3O[C@H](CO)[C@@H](O)[C@H](O)[C@H]3O)cc2O)cc1 | 5000 (≈ 11200 µM) | 2500 (≈ 5580 µM) | 1250 (≈ 2790 µM) | 2500 (≈ 5580 µM) | 73.5 | 30 (≈ 66.9 µM) | 2500 (≈ 5580 µM) | 5000 (≈ 11200 µM)
